pEC50, pIC50: −log10 of the molar value. “Also recorded” adds a separate entry of the source.
Legend:
[1] = target: mGluR8 (Homo sapiens, UniProt O00222); assay: EC20 activation assay, mGluR8; type: cell-based; conditions: at 30 μM
[2] = test system: mGluRs; assay: Selectivity screen across the mGluRs; type: cell-based
[3] = target: T1, mGluR1 (Homo sapiens, UniProt Q13255); assay: EC20 activation assay, mGluR1; type: cell-based; conditions: at 30 μM
[4] = target: T2, mGluR4 (Homo sapiens, UniProt Q14833); assay: Potentiation of an EC20 of glutamate in human mGluR4/Gqi5 CHO cells; type: cell-based; conditions: for mGluR4 PAM activity (in words): potentiation of EC20 glutamate, mGluR4/Gqi5 CHO cells; for loss in potency relative to 6: mGluR4 PAM EC50 versus re-synthesized 6
[5] = target: T1, mGluR1; assay: mGluR1 antagonist activity; type: cell-based
[6] = target: T2, mGluR4; assay: Receptor activation in mGluR4/Gqi5 CHO cells in the absence of glutamate; type: cell-based; conditions: no EC20 glutamate added
[7] = target: T2, mGluR4; type: cell-based; conditions: at 30 μM compound
Outline: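 Human mGluR4 co-expressed with chimeric Gqi5 in CHO cells. Glutamate concentration–response curves run with and without 30 μM test compound; fold shift taken as the leftward displacement of the glutamate curve. Responses expressed as % of maximal glutamate response. Average of at least three independent determinations, each in triplicate.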

[8] = test system: mGluR4; conditions: cited from earlier work
[9] = test system: preclinical Parkinson's disease models; conditions: cited from earlier work
[10] = test system: mGluR4; conditions: cited from earlier work; for pEC50: mGluR4 PAM
[11] = target: T1, mGluR1; conditions: cited from earlier work

T1 sequence (Q13255 19-1194): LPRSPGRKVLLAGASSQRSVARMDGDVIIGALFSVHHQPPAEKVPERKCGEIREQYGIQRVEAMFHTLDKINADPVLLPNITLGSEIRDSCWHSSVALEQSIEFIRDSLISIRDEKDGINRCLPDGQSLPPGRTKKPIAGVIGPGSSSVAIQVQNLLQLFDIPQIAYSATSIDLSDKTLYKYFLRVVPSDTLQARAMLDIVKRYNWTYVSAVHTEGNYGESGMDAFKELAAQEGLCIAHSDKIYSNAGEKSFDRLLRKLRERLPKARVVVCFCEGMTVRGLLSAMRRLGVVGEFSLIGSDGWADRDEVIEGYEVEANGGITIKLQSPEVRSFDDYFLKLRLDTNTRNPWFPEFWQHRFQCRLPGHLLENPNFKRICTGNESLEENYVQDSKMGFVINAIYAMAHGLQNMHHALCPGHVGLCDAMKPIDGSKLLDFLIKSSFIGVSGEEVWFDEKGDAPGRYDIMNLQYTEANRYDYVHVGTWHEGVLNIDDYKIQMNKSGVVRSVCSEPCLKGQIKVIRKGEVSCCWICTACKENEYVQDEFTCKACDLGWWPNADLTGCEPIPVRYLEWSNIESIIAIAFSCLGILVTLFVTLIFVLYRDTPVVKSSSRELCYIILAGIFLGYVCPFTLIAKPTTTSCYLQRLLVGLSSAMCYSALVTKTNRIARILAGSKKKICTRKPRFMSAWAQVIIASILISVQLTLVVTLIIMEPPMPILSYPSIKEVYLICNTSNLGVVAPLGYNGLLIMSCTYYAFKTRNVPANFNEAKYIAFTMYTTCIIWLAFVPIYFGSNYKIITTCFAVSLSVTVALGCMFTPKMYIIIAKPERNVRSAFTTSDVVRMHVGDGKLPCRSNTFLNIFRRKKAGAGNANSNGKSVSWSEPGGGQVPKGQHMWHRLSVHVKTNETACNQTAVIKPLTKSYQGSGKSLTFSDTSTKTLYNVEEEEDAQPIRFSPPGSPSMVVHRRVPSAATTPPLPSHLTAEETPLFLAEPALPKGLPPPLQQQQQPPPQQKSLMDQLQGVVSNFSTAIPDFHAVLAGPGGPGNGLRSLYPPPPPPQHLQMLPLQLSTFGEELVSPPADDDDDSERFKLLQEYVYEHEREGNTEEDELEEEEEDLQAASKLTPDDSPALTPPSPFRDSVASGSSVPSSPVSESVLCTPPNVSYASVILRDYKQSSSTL
T2 sequence (Q14833 33-912): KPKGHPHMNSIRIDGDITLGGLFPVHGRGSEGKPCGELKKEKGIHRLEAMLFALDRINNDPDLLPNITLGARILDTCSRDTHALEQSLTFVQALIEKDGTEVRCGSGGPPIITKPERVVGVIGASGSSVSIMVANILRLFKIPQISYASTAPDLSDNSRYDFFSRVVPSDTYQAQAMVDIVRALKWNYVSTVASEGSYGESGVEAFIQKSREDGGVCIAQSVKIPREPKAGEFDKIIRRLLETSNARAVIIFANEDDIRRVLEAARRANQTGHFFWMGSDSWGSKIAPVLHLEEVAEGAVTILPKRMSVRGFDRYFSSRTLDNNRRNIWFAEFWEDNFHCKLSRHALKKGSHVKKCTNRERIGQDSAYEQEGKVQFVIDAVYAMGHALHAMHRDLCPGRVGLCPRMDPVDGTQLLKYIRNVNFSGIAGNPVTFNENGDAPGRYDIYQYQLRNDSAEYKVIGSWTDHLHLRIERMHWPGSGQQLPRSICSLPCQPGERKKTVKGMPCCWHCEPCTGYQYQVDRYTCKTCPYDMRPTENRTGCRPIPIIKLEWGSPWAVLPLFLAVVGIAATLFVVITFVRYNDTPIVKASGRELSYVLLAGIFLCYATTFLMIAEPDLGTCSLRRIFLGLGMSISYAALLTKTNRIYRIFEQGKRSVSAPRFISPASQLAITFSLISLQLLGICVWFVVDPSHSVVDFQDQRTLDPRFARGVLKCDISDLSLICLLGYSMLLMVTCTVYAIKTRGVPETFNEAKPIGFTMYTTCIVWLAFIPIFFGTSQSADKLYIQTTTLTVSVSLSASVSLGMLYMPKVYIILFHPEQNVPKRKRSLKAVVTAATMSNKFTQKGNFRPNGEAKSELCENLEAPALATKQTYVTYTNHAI
Sequence of mGluR8 (O00222 34-908, species assumed): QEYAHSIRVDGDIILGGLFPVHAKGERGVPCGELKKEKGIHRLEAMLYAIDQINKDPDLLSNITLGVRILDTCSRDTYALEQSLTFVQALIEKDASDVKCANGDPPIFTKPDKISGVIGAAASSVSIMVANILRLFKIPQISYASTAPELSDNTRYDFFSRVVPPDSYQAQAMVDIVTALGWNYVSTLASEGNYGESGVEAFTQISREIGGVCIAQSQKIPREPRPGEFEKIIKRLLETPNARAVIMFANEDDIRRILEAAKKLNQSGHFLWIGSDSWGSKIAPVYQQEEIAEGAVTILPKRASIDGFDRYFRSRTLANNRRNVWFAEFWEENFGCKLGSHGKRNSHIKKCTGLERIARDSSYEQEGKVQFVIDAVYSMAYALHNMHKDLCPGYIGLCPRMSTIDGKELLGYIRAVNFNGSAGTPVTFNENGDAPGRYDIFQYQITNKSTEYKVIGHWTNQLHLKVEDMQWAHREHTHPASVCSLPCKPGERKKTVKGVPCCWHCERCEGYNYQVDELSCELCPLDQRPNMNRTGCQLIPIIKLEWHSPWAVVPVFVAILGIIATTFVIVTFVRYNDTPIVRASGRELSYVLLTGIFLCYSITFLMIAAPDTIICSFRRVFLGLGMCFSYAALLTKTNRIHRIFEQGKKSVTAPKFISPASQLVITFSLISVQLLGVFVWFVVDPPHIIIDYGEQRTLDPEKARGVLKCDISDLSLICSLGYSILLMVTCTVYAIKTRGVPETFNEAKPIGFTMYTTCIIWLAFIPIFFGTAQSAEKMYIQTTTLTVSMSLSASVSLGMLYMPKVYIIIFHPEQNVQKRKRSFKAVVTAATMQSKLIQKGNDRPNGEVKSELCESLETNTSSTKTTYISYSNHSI

Compound: Cc1nc2ccccc2nc1N/N=C/c1ccc(O)cc1 [Compound 6, (E)-4-((2-(3-methylquinoxalin-2-yl)hydrazono)methyl) phenol]
- activation of mGluR8 [1]: moderate activation
- antagonism of mGluRs ([2]; EC80 assay): not an antagonist of any mGluR
- selectivity across the mGluRs ([2]; activation (EC20 glutamate potentiation) and inhibition (depression of EC80) assays): highly selective for mGluR4
- activation of mGluR1 [3]: moderate activation
- pEC50 [4]: 6.19
- mGluR4 PAM activity (in words) [4]: Concentration-dependent potentiation
- mGluR1 antagonist activity [5]: devoid of mGluR1 antagonist activity; also recorded: did not exhibit mGluR1 antagonist activity
- effect on mGluR4 in the absence of glutamate [6]: no effect; also recorded: do not elicit receptor activation

Compound: Cc1ccc(N2C(=O)c3ccccc3NC2C(C)c2ccccc2)cc1 (stereo not shown) [Compound 7]
- fold shift of the glutamate response curve (leftward) [7]: 2.7 fold
- pEC50 [4]: 5.74

Compound: Cc1nc2ccccc2nc1N/N=C/c1ccccc1 [Compound 12d]
- mGluR4 PAM activity (in words) [4]: afforded mGluR4 PAM activity

Compound: O=C(O)[C@H]1CCCC[C@H]1C(=O)Nc1cc(Cl)cc(Cl)c1 [Compound 5]
- allosteric agonist activity [8]: significant allosteric agonist activity
- efficacy in preclinical Parkinson's disease models [9]: displayed efficacy in preclinical Parkinson’s disease models
- pEC50 [10]: 6.12

Compound: O=C(Nc1ccccc1)[C@]12C[C@H]1/C(=N\O)c1ccccc1O2 [PHCCC, N-phenyl-7-(hydroxyimino) cyclopropa(b)chromen-1a-carboxamide]
- mGluR1 antagonist activity (in words) [11]: significant mGluR1 antagonist activity

Compound: Cc1ccc(-n2ncc3c(N4CCCC(C)C4)ncnc32)c(C)c1 (stereo not shown) [Compound 4]
- mGluR1 antagonist activity (in words) [11]: significant mGluR1 antagonist activity
- pIC50 ([11]; read-out: IC50 (full antagonist of mGluR1)): 5.59
- fold shift of the glutamate response [10]: 11.8 fold
- pEC50 [10]: 5.30

Compound: Cc1nc2ccccc2nc1N/N=C/c1cccc(O)c1 [Compound 12a]
- loss in potency relative to 6 [4]: > 3 fold

Compound: Cc1nc2ccccc2nc1N/N=C/c1ccccc1O [Compound 12b]
- loss in potency relative to 6 [4]: > 6 fold

Compound: Cc1nc2ccccc2nc1N/N=C/c1ccc(F)cc1 [Compound 12c]
- mGluR4 PAM activity (in words) [4]: afforded mGluR4 PAM activity

Reference: PMC3787871 (Bioorganic & medicinal chemistry letters, 2008)
